Experimental data published in ChEMBL document CHEMBL1135732, “Synthesis and antitumor activity of several new analogues of penclomedine and its metabolites” (2002).

Columns and labels:
[1] = species: Mus musculus; experiment: Number of tumor-free survivors in a group of five mice; format: functional
Summary of the method: (§1)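 Human MX-1 breast tumor fragments (30–40 mg) from in vivo passage implanted subcutaneously in the axillary region. Dosing ip as a suspension in aqueous hydroxypropyl cellulose, once daily for 5 days, beginning when tumors reached about 300 mg. Groups of five mice. Tumors caliper-measured in two dimensions twice weekly and converted to mass. Study ended when control tumors reached 1 g.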

[2] = species: Mus musculus; experiment: Tumor growth delay in comparison vehicle-treated control, difference in the median time poststaging for tumors of the treated (T) group to double twice in mass compared to the median of the control (C) group ce; format: functional
Summary of the method: (§2)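 MX-1 human breast tumor (NCI repository), fragments of 30–40 mg from in vivo passage implanted subcutaneously in the axillary region. Groups of five mice dosed ip for 5 days once tumors reached about 300 mg, with compound as a suspension in aqueous hydroxypropyl cellulose. Tumors were caliper-measured in two dimensions twice weekly and converted to mass. Growth delay T−C was the difference in median time to two doublings versus vehicle controls. Regressions and tumor-free survivors were also recorded. The study ended when controls reached 1 g.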

[3] = test system: Mus musculus; experiment: In vivo optimal (ip) dosage (<LD10) against subcutaneously implanted human mammary tumor xenograft MX-1 on a five-successive day schedule in Athymic NCr-nu/nu mice; format: functional; summary of the method: as §1
[4] = test system: Mus musculus; experiment: In vivo optimal (ip) dosage (<LD10) against subcutaneously implanted human mammary tumor xenograft MX-1 on a five-successive day schedule in Athymic NCr-nu/nu mice; Toxic; format: functional, organism-based; summary of the method: as §2

In the case of `CC(=O)Oc1nc(C(Cl)(Cl)Cl)c(Cl)c(OC(C)=O)c1Cl`, the Tumor-free [1] is reported as 0 survivors/total, the T-C [2] is reported as -0.5 days and the Optimal dosage [3] is reported as 40 mg kg-1 dose-1 day-1.

Work on `Oc1c(Cl)c(Cl)nc(C(Cl)(Cl)Cl)c1Cl` yielded a Tumor-free [1] of 0 survivors/total, a T-C [2] of 2 days and an Optimal dosage [3] of 50 mg kg-1 dose-1 day-1.

`Clc1c(Oc2ccccc2)nc(C(Cl)(Cl)Cl)c(Cl)c1Oc1ccccc1` showed a Tumor-free [1] of 0 survivors/total, a T-C [2] of 0.2 days and an Optimal dosage [3] of 135 mg kg-1 dose-1 day-1.

Molecule `COc1nc(C(Cl)(Cl)Cl)c(Cl)c(Cl)c1Cl` has a Tumor-free [1] of 0 survivors/total, a T-C [2] of -1.4 days and an Optimal dosage [3] of 135 mg kg-1 dose-1 day-1.

For `Oc1nc(C(Cl)(Cl)Cl)c(Cl)c(O)c1Cl`, the Tumor-free [1] was 0 survivors/total, the T-C [2] was -0.5 days and the Optimal dosage [3] was 40 mg kg-1 dose-1 day-1.

`CCCCOc1nc(C(Cl)(Cl)Cl)c(Cl)c(OC)c1Cl` gave a Tumor-free [1] of 0 survivors/total, a T-C [2] of -0.8 days and an Optimal dosage [3] of 135 mg kg-1 dose-1 day-1.

Work on `CCOc1nc(C(Cl)(Cl)Cl)c(Cl)c(O)c1Cl` yielded a Tumor-free [1] of 0 survivors/total, a T-C [2] of 5.2 days and an Optimal dosage [3] of 60 mg kg-1 dose-1 day-1.

Molecule `CCOc1nc(C(Cl)(Cl)Cl)c(Cl)c(OC(=O)COC)c1Cl` has a Tumor-free [1] of 0 survivors/total, a T-C [2] of 17.8 days and an Optimal dosage [3] of 135 mg kg-1 dose-1 day-1.

Work on `CCOc1nc(C(Cl)(Cl)Cl)c(Cl)c(OCC)c1Cl` yielded a Tumor-free [1] of 4 survivors/total, a T-C [2] greater than 41 days and an Optimal dosage [3] of 135 mg kg-1 dose-1 day-1.

`COc1nc(C(Cl)(Cl)Cl)c(Cl)c(O)c1Cl` showed a Tumor-free [1] of 3 survivors/total, a T-C [2] greater than 37.2 days and an Optimal dosage [3] of 90 mg kg-1 dose-1 day-1.

`FC(F)(F)COc1nc(C(Cl)(Cl)Cl)c(Cl)c(OCC(F)(F)F)c1Cl` showed a Tumor-free [1] of 0 survivors/total, a T-C [2] of 0.4 days and an Optimal dosage [3] of 135 mg kg-1 dose-1 day-1.

`CCOc1nc(C(Cl)(Cl)Cl)c(Cl)c(OC)c1Cl` showed a Tumor-free [1] of 2 survivors/total, a T-C [2] greater than 38.6 days and an Optimal dosage [3] of 200 mg kg-1 dose-1 day-1.

For `Oc1c(Cl)c(OCC(F)(F)F)nc(C(Cl)(Cl)Cl)c1Cl`, the Tumor-free [1] was 0 survivors/total, the T-C [2] was -0.2 days and the Optimal dosage [3] was 90 mg kg-1 dose-1 day-1.

Molecule `CCOc1nc(C(Cl)(Cl)Cl)c(Cl)c(OC(C)=O)c1Cl` has a Tumor-free [1] of 0 survivors/total, a T-C [2] of 1.4 days and an Optimal dosage [3] of 90 mg kg-1 dose-1 day-1.

Molecule `CCCCOc1nc(C(Cl)(Cl)Cl)c(Cl)c(O)c1Cl` has a Tumor-free [1] of 0 survivors/total, a T-C [2] of -0.9 days and an Optimal dosage [3] of 135 mg kg-1 dose-1 day-1.

`COc1c(Cl)c(Oc2ccccc2)nc(C(Cl)(Cl)Cl)c1Cl` showed a Tumor-free [1] of 0 survivors/total, a T-C [2] of 2.3 days and an Optimal dosage [3] of 135 mg kg-1 dose-1 day-1.

For `CC(=O)Oc1c(Cl)c(Cl)nc(C(Cl)(Cl)Cl)c1Cl`, the Optimal dosage [4] was “Toxic”.

Work on `CCCOc1c(Cl)c(OC)nc(C(Cl)(Cl)Cl)c1Cl` yielded a Tumor-free [1] of 0 survivors/total, a T-C [2] of 5.4 days and an Optimal dosage [3] of 60 mg kg-1 dose-1 day-1.

`COc1nc(C(Cl)(Cl)Cl)c(Cl)c(OC)c1Cl` [PENCLOMEDINE] was tested, and the Tumor-free [1] was 5 survivors/total, the T-C [2] was greater than 49 days and the Optimal dosage [3] was 90 mg kg-1 dose-1 day-1.

`COc1nc(C(Cl)(Cl)Cl)c(Cl)c(OC(C)=O)c1Cl` showed a Tumor-free [1] of 5 survivors/total, a T-C [2] greater than 41 days and an Optimal dosage [3] of 90 mg kg-1 dose-1 day-1.

In the case of `CCCCOc1c(Cl)c(OC)nc(C(Cl)(Cl)Cl)c1Cl`, the Tumor-free [1] is reported as 1 survivors/total, the T-C [2] is reported as 20.5 days and the Optimal dosage [3] is reported as 90 mg kg-1 dose-1 day-1.

`COc1c(Cl)c(Cl)nc(C(Cl)(Cl)Cl)c1Cl` gave a Tumor-free [1] of 0 survivors/total, a T-C [2] of 4.3 days and an Optimal dosage [3] of 50 mg kg-1 dose-1 day-1.

`COc1nc(C(Cl)(Cl)Cl)c(Cl)c(OC(C)C)c1Cl` showed a Tumor-free [1] of 2 survivors/total, a T-C [2] greater than 35.2 days and an Optimal dosage [3] of 60 mg kg-1 dose-1 day-1.

Work on `COc1c(Cl)c(C(Cl)(Cl)Cl)nc(C(Cl)(Cl)Cl)c1Cl` yielded a Tumor-free [1] of 0 survivors/total, a T-C [2] of -0.8 days and an Optimal dosage [3] of 135 mg kg-1 dose-1 day-1.

Work on `COc1c(Cl)c(OCC(F)(F)F)nc(C(Cl)(Cl)Cl)c1Cl` yielded a Tumor-free [1] of 0 survivors/total, a T-C [2] of 1.2 days and an Optimal dosage [3] of 90 mg kg-1 dose-1 day-1.

Molecule `COc1c(Cl)c(O)nc(C(Cl)(Cl)Cl)c1Cl` has a Tumor-free [1] of 0 survivors/total, a T-C [2] of 0.8 days and an Optimal dosage [3] of 135 mg kg-1 dose-1 day-1.

`CCCCOc1nc(C(Cl)(Cl)Cl)c(Cl)c(OCCCC)c1Cl` was tested, and the Tumor-free [1] was 0 survivors/total, the T-C [2] was -0.6 days and the Optimal dosage [3] was 135 mg kg-1 dose-1 day-1.

In the case of `CC(C)Oc1nc(C(Cl)(Cl)Cl)c(Cl)c(OC(C)C)c1Cl`, the Tumor-free [1] is reported as 0 survivors/total, the T-C [2] is reported as -0.7 days and the Optimal dosage [3] is reported as 135 mg kg-1 dose-1 day-1.

`CCOc1c(Cl)c(OC)nc(C(Cl)(Cl)Cl)c1Cl` gave a Tumor-free [1] of 5 survivors/total, a T-C [2] greater than 42.7 days and an Optimal dosage [3] of 90 mg kg-1 dose-1 day-1.
